From PubChem BioAssay AID463079 (The Scripps Research Institute Molecular Screening Center, 2010)
About 2,000 (0.61%) of roughly 330,000 compounds were called active. Shown is part of a subset that was picked to be rich in actives. A number with no mark means an inactive call.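 The calls were made as follows: active = inhibition above that plate's mean sample inhibition plus 3 SD (cut at about 26% in these data); inactive = the rest.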

Experiment: ATP-evoked calcium signal inhibitors, parental CHO, primary screen, counter-screen for OX1R antagonist project, cell-based, fluorescence, Fluo-8 calcium dye (AID 463079);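 also: 0% = ATP-challenged DMSO wells and 100% = DMSO wells without ATP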
Settings: parental CHO-K1, ATP-induced calcium, Fluo-8 fluorescence; at 5.6 µM; hits give high values
Outline: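 Material: Parental CHO cells | Reagent: ATP | Compound dosing: Single nominal dose of 5.6 µM per compound | Detection: Intracellular calcium via Fluo-8 no-wash fluorescent dye | Read-out: % inhibition of ATP-induced calcium mobilization | Benchmarks: Low control ATP plus DMSO, high control DMSO only | Replicates: Singlicate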
In the case of `O=C(O)c1ccccc1CSc1nc2ccccc2s1`, the inhibition is reported as -0.85%. With `CCOC(=O)C1CCN(Cc2c(C(=O)N3CCOCC3)nc3c(C)cccn23)CC1` the inhibition was -3.54%. Work on `CCCN1C(=O)C(NS(=O)(=O)c2ccc(N)cc2)(C(F)(F)F)C(C(=O)OC)=C1C` (configuration not stated) yielded an inhibition of -9.93%. For `CC(C)(C)c1ccc(/C=C/C(=O)Nc2ncccn2)cc1`, the inhibition was -20.1%. `CC(=O)Nc1ccc(N2C(=O)C3C4CC(=O)C(c5ccccc54)C3C2=O)cc1` (configuration not stated) gave an inhibition of 9.03%. `CCOC(=O)C1=C(c2ccccc2)N=C2SCC(=O)N2C1c1ccc(O)c(OC)c1` (configuration not stated) showed an inhibition of -27.1%. With `CSc1nsc(NC(=O)Nc2ccccc2)n1` the inhibition was 18.8%. In the case of `O=C1C=C(c2cccc(Cl)c2)C[C@@H](c2ccc(F)cc2)C1`, the inhibition is reported as -24%. For `COc1ccc(S(=O)(=O)Nc2ccc3oc(C)c(C(C)=O)c3c2)cc1`, the inhibition was 40.8% (active). In the case of `Cc1ccc(NC(=O)CN(C)CC(=O)Nc2cccc(F)c2)cc1[N+](=O)[O-]`, the inhibition is reported as 68.4% (active). `Cc1cccc(NC(=O)C2CC(=O)OC23CCCC3)c1` (configuration not stated) gave an inhibition of -13.3%. With `Cc1nn(C(C)C(=O)N2CCOCC2)c(=O)c2nn(-c3ccccc3)c(C)c12` (configuration not stated) the inhibition was -7.21%. `Cc1cccn2cc(-c3cccc(S(=O)(=O)N4CCCCC4)c3)nc12` gave an inhibition of -20.2%. Compound `COc1cccc(C(=O)OCC(=O)c2[nH]c(C)c(C(C)=O)c2C)c1` has an inhibition of -11.5%. With `CCOC(=O)c1ccc(NC(=O)Cn2cnc3cc(C)c(C)cc32)cc1` the inhibition was 56.1% (active). In the case of `CCOC(=O)N1CCN(C(=O)C2CCN(Cc3ccc(OC)cc3OC)CC2)CC1`, the inhibition is reported as -15.1%. `CC(=O)c1ccc(NC(=S)NC(=O)CC(C)C)cc1` showed an inhibition of 7.82%. `COc1ccccc1NC(=O)/C=C/C(N)=O` showed an inhibition of -0.46%. Work on `O=S(N1CCCCCC1)C12CC3CC(CC(C3)C1)C2` (configuration not stated) yielded an inhibition of -6.89%. Compound `O=C(Cc1c(F)cccc1Cl)Nc1ncc([N+](=O)[O-])s1` has an inhibition of 3.65%. `CC[C@]12c3[nH]c4ccc(Cl)cc4c3CCN1C(=O)[C@@H](CC(=O)NCCCOC)C[C@@H]2C(=O)N1CCN(C(=O)C2CC2)CC1` showed an inhibition of -12.5%. With `COc1ccc(NS(=O)(=O)c2cc(NC(=O)C3CCCCC3)ccc2N2CCOCC2)cc1` the inhibition was 5.3%. In the case of `COc1cc(OC)cc(C(=O)N[C@H](C(=O)OCC(=O)NC(C)c2ccccc2)C(C)C)c1` (some centres not stated), the inhibition is reported as 41.6% (active). With `CCC(C)(C)NC(=O)C1c2ccccc2Oc2ccccc21` the inhibition was 41.2% (active). Work on `O=C(NCCC(=O)N1O[C@@H]2C=C[C@H]1C2)OCC1c2ccccc2-c2ccccc21` yielded an inhibition of -10.5%. Work on `O=C(N/C(=C\c1ccc(F)cc1)C(=O)N1CCCCCC1)c1ccccc1` yielded an inhibition of -14%. With `Cc1ccc(S(=O)(=O)Nc2ccc3ncccc3c2)cc1` the inhibition was 37.3% (active). With `COc1ccc(-c2noc(CN(C)S(=O)(=O)c3ccc(C)cc3)n2)cc1` the inhibition was 38.9% (active). Work on `COc1cc(C(=O)N2C(=O)c3cccc(N)c3C2=O)cc(OC)c1OC` yielded an inhibition of -9.7%. `COc1cc(CC(=O)NCc2cccs2)cc(OC)c1OC` gave an inhibition of -12.1%. With `CCCC(C)NC(=O)C1CCN(C(=O)C2CC(=O)N(c3ccc(C)cc3)C2)CC1` (configuration not stated) the inhibition was -8.45%. Work on `Cc1ccc(S(=O)(=O)Nc2nc(C)cc(-n3nc(C)cc3C)n2)cc1` yielded an inhibition of 2.29%. With `O=C(Nc1ccc(C2CC2(Cl)Cl)cc1)c1cccc([N+](=O)[O-])c1` (configuration not stated) the inhibition was 46.7% (active). `CCN(CC)S(=O)(=O)c1ccc(N(C)CCc2ccc(OC)c(OC)c2)nc1` showed an inhibition of -13.7%. `CCCCCNC(=O)C1c2ccccc2Oc2ccccc21` showed an inhibition of -8.91%. For `CC(NS(=O)(=O)c1ccccc1)c1n[nH]c(=S)n1-c1ccccc1` (configuration not stated), the inhibition was 9.34%. In the case of `Cc1ccc(C)c(S(=O)(=O)N2CCN(c3ncnc4sccc34)CC2)c1`, the inhibition is reported as 62.3% (active). For `CC(=O)c1c(C)oc2ccc(NS(=O)(=O)c3ccc(C(=O)O)cc3)cc12`, the inhibition was 7.03%. For `CCCc1ccc(C(=O)COC(=O)CN2C(=O)NC3(CCCCC3C)C2=O)cc1` (configuration not stated), the inhibition was -23.9%. Compound `CCOC(=O)C1=CN(Cc2ccc(Br)cc2)S(=O)(=O)N(C)C1C` (configuration not stated) has an inhibition of -13.1%. In the case of `O=C(Nc1cccc(Br)c1)c1ccc2snnc2c1`, the inhibition is reported as 17.8%. With `NC(N)=N/N=C/c1ccc(OCc2ccc(Cl)cc2Cl)cc1` the inhibition was 64.6% (active). `CC(=O)c1c(C)[nH]c(C(=O)COC(=O)c2cccs2)c1C` gave an inhibition of -6.37%. For `CC(=O)c1c(C)[nH]c(C(=O)COc2ccc3c(C)cc(=O)oc3c2)c1C`, the inhibition was 1.48%. For `Cc1ccc(-c2nc(COC(=O)c3c(C)noc3C)cs2)cc1`, the inhibition was 44.1% (active). For `CCC(=O)Nc1ccc(-c2ccc(N3CCCCC3)nn2)cc1`, the inhibition was -16%. Work on `O=C(NC(Cc1ccccc1)C(=O)N1CCCC(C(F)(F)F)C1)c1ccccc1` (configuration not stated) yielded an inhibition of -16.7%. `CCN(CC)C(=O)N(CC)Cc1ccccc1` gave an inhibition of -0.04%. `COc1ccc(N2CCC(CNC(=S)Nc3c(C)cccc3C)C2)cc1` (configuration not stated) showed an inhibition of -5.49%. `Cc1nc2ccccc2c(=O)n1NC(=O)c1ccccc1` showed an inhibition of -3.13%. Work on `COC(=O)Nc1ncc(CN2CCCCC2)s1` yielded an inhibition of 0.87%. `Cc1ccc(NC(=O)c2ccc(Cl)nc2)cc1S(=O)(=O)N1CCOCC1` showed an inhibition of -8.73%. For `CCN(CC)C(=O)[C@H]1C[C@H](CC(=O)NCC23CC4CC(CC(C4)C2)C3)C(=O)N2CCc3c([nH]c4cc(CCC(=O)N(C)C)ccc34)[C@]12C`, the inhibition was -25.6%. `Cc1cccc(NC(=S)NCCc2ccc(F)cc2)c1C` showed an inhibition of -8.34%. With `CCc1ccccc1NC(=O)c1ccc2c(c1)CCN2S(C)(=O)=O` the inhibition was -12.5%. In the case of `CCC(C)NC(=O)C1c2ccccc2Oc2ccccc21` (configuration not stated), the inhibition is reported as -11.6%. `COc1ccc(CCNC(=O)CN(C)S(=O)(=O)c2ccc3nc(C)sc3c2)cc1OC` showed an inhibition of -5.92%.
